Shown are actives, neighbours in structure and some others; about 2.5% of the full set was active somewhere.
SENP1 FRET inh: human SENP1 catalytic domain inhibitors, primary screen, biochemical, FRET, uHTS. AID 624204, 2012. inhibition, % at 10 µM. Sentrin-specific protease 1 (Homo sapiens), Q9P0U3. 0.21% of 360,000 active. recombinant SENP1 catalytic domain, CyPet-SUMO1-YPet FRET cleavage;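 active = inhibition at least 30% at 10 µM, raw YFP signal under a set limit, fluorescence ratio 0.5 to 1.5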;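 also: 0% = enzyme with DMSO and 100% = no enzyme wells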
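Test system: recombinant human SENP1 catalytic domain, His6-tagged / Medium: pH 8 Tris buffer with EDTA, NaCl, BME, BSA, NP40, catalase / Also added: SUMO1 FRET substrate flanked by Cypet and Ypet, 25 nM / Times: 50 min reaction at room temperature / Signal: FRET, CFP and YFP emission / Control set: no-enzyme low control and enzyme-plus-DMSO high control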
GRK2 inh: compounds blocking aptamer binding on GRK2 – biochemical, human GRK2, bead flow cytometry, HTS, primary screen; FAM-aptamer displacement from GRK2; inhibition of aptamer binding, % at 10 µM; 0.59% of 330,000 active;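 active = inhibition of aptamer binding above 40%, roughly 3 SD of noise, on plates passing a quality check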;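 also: median bead fluorescence of bound FAM aptamer so fluorescent compounds give negative values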
Target sequence (P25098 whole entry, looked up): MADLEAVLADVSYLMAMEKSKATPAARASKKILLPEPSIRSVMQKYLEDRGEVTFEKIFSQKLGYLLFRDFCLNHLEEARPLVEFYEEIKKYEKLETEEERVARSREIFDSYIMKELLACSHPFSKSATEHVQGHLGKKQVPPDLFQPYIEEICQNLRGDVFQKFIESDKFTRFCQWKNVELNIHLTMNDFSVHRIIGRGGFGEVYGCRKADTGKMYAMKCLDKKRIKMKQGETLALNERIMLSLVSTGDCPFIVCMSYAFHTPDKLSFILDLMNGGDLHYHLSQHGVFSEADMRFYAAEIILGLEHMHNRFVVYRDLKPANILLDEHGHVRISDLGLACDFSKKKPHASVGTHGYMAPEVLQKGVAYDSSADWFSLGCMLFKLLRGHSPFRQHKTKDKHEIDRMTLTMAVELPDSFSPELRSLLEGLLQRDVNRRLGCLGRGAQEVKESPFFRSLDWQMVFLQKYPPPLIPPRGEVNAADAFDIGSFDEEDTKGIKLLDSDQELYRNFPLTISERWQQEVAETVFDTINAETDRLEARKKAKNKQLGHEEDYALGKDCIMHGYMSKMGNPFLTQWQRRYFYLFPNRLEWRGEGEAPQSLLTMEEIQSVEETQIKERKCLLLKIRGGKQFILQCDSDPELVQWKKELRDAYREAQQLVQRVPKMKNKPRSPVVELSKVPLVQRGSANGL
Beta2AR agonist: beta2AR agonists driving receptor internalization, primary screen, cell-based, FAP fluorogen, flow cytometry; Beta-2 adrenergic receptor (Homo sapiens), P07550; Am2.2-beta2AR cells; response, % (no concentration beside the values); 0.43% of 340,000 active;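 active = response above a set limit, near 3 SD of response in nonfluorescent compounds, cut at about 42% in these data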
NadD inh: inhibitors of S. aureus NadD, primary screen, biochemical, colorimetric, uHTS | Nicotinate-nucleotide adenylyltransferase NadD (Staphylococcus aureus N315) | purified NadD enzyme, colorimetric absorbance read-out | inhibition, % at 20 µM | 0.78% of 360,000 active | AID 602399, 2012; in the data active = inhibition above about 26%
ABHD5-PLIN5 inh: ABHD5-PLIN5 interaction inhibitors, primary screen, cell lysate, split luciferase complementation, luminescence. Perilipin-5 (Homo sapiens) + 1-acylglycerol-3-phosphate O-acyltransferase ABHD5 (Homo …. Split G. princeps luciferase complementation, 4 h. inhibition, % at 4 µM. 0.78% of 360,000 active;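 active = inhibition above the mean inhibition across every tested compound plus 3 SD, cut at about 22% in these data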;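 also: 0% = DMSO only wells and the 100% control is not disclosed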
Numbers without * were called inactive; i = inactive; nt = no result given; ! = not active in a repeat.

SMILES	SENP1 FRET inh	GRK2 inh	Beta2AR agonist	NadD inh	ABHD5-PLIN5 inh
O=C1CSC(c2cccc([N+](=O)[O-])c2)N1Cc1ccccc1 (centres undefined)	0	1	-4	-5	5
O=c1cc2oc3cc(O)c(O)cc3c(-c3ccccc3O)c-2cc1O	27	nt	-29	46*	13
CC1(C)OC(=O)C2=C(C[C@@H](CCc3ccccc3)O[C@H]2CCc2cccc(Cl)c2)O1	-1	nt	nt	12	-11
CC(C)(C)NC(=O)C(c1ccccc1)n1c(=O)c(-c2ccccc2)nc2ccccc21 (centres undefined)	-3	nt	nt	nt	-5
Cc1ccc(N=C2NC(=O)/C(=C\c3ccco3)S2)cc1	-2	0	-9	3	10
Cc1cccc2cc3c(N)c(C(=O)N4CCOCC4)sc3nc12	42*	1	5	9	-10
CCc1ccc2[nH]c(C(=O)Nc3ccc(C)c(F)c3)cc2c1	-9	0	2	8	-8
O=C1/C(=C\c2cc(Br)cc(Br)c2O)SC(=S)N1Cc1ccccc1	14	2	-52	42*	-3
CC1CN(S(=O)(=O)c2cc(C(=O)N3CCCCC3C)ccc2Cl)CC(C)O1 (centres undefined)	2	0	-7	2	0
CN(C)c1ccc(-c2cc([C@H]3[C@@H]4C=CCC[C@@]4(C)C(=O)N3Cc3ccccc3)ccc2F)cc1	48*	0	7	21	-4
COc1cccc(/C=C2/SC(=S)N(CC(=O)Nc3nnc(C)s3)C2=O)c1	-3	nt	5	39*	-9
CCc1c(-c2cccc(Br)c2)ncn1Cc1cccc(-c2ccccc2)c1	1	nt	nt	nt	-12
COc1ccc(OC)c(-c2nnc3n2N=C(c2ccc(OC)c(OCC4CC4)c2)CS3)c1	0	0	-1	18	23*
CN(c1ccccc1)S(=O)(=O)c1cccc(NC(=O)CN2CCCc3ccccc32)c1	-4	0	-1	0	3
C=CCC[C@H](Cc1ccc(F)cc1)C(=O)OC[C@H](Cc1c[nH]c2ccccc12)NC(=O)[C@@H](CC=C)CC(=O)N[C@H](CO)Cc1ccccc1	-1	0	12	-7	0
Cc1ccc2nc(-c3ccc(C#N)cc3)c(Cc3cccc(Cl)c3)n2c1	25	nt	nt	4	0
Cc1c(C(=O)OC2CCC(C)CC2)[nH]c2c1C(=O)CCC2 (centres undefined)	0	1	-5	-6	-3
C[Si](C)(C)n1ccnc1	-1	3	8	0	5
CCCN1/C(=C(\C#N)C2=NS(=O)(=O)c3ccccc32)N(C)c2ccccc21	0	nt	-17	0	4
Clc1ccc2c(SCC3CO3)c3ccccc3nc2c1 (centres undefined)	-115	nt	82*	-3	-17
COc1ccccc1/C=C1\SC(=S)N(CCC(=O)NNC(=O)c2ccccc2O)C1=O	-10	2	19	32*	2
O=C1CCC(C(=O)N2CCCC(N3CCN(c4cccc(C(F)(F)F)c4)CC3)C2)=NN1 (centres undefined)	3	4	-4	1	-4
Cc1ccc(NC(=O)CSCC(=O)Nc2nnc(C3CC3)s2)cc1	0	0	-1	1	-9
COc1ccc(CN(CCN(C)C)c2ccccn2)cc1	1	2	-6	-4	0
CCn1cc(Cl)c(C(=O)N2N=C(c3ccc4ccccc4c3)CC2c2ccccc2O)n1 (centres undefined)	1	4	-12	35*	1
SMILES	SENP1 FRET inh	GRK2 inh	Beta2AR agonist	NadD inh	ABHD5-PLIN5 inh
O=C(O)c1ccc(C[n+]2c(-c3ccccc3)csc2Nc2ccccc2)cc1	0	1	17	10	3
NC(CSC(c1ccccc1)(c1ccccc1)c1cccc2ccccc12)C(=O)O (centres undefined)	-7	nt	4	42*	-28
O=C(O)C1Nc2c(Cl)cc(Cl)cc2C2C=CCC12 (centres undefined)	-59	72*	7	28	0
COc1ccc(C(=O)/C=C/C(=O)N(CC(=O)NCCC(C)C)Cc2cccs2)c(O)c1	1	nt	120*	3	12
Cc1cc(Cl)n2c(nc3ccccc32)c1C#N	-33	nt	99*	0	5
C=CCOC(=O)C1=C(C)NC(SCC(=O)NC(=O)OCC)=C(C#N)C1c1cccnc1 (centres undefined)	-47	0	57*!	1	2
O=C(Nc1nc2ccccc2s1)c1cccc(S(=O)(=O)N2CCc3ccccc32)c1	2	0	-5	14	-3
O=C(N=Nc1c(O)[nH]c2ccc(Br)cc12)c1cc(-c2cccc3ccccc23)n[nH]1	1	5	3	39*	-6
O=C(N=Nc1c(O)[nH]c2ccc(Br)cc12)c1cc(-c2cccs2)nc2ccccc12	2	nt	27	44*	0
COc1ccc(/C=C2\CCCc3c2nc2ccccc2c3C(=O)O)cc1OC	nt	0	nt	nt	nt
CCN1/C(=C/c2ccc3cc(C)ccc3[n+]2C)Sc2ccc3sccc3c21	44*	nt	i	64*	14
c1ccc(Sc2ccccn2)cc1	3	2	-1	-8	0
CCOC(=O)c1cccc(S(=O)(=O)N(CCO)Cc2cc3cc(OC)ccc3[nH]c2=O)c1	-1	0	3	-5	1
CCCOc1ccc(C(=O)CCC(=O)OCC(=O)Nc2cccc(S(N)(=O)=O)c2)cc1	1	nt	4	-5	6
CCOc1cc(/C=C2\C(=N)N3N=C(C)SC3=NC2=O)ccc1OCCOc1cccc(OC)c1	-18	4	16	45*	3
COc1cc(C2/C(=C(\O)c3ccc4c(c3)OCCO4)C(=O)C(=O)N2c2nnc(C)s2)cc(OC)c1OC (centres undefined)	24	0	5	1	-3
CC(C)(C)C1CCc2c(C(=O)NNC(=O)/C=C/C(=O)O)csc2C1 (centres undefined)	2	2	48*	3	-3
CC(C)c1ccc2[nH]c(O)c(N=NC(=O)c3cccc(S(=O)(=O)Nc4cccc(Cl)c4)c3)c2c1	0	2	9	35*	-7
Cn1c(O)c(N=Nc2nc(-c3ccccc3)cs2)c2ccccc21	46*	2	-1	17	1

Bioassay records from PubChem BioAssay.
